High-throughput results deposited in PubChem BioAssay by NMMLSC.
Sampled rows, rich in hits. Any-hit rate of the full collection: about 2.5%.
ABCB1 inh = blocks JC-1 efflux by human ABCB1 transporter; AID 1326; 0.067% of 190,000 active; CCRF-Adr cells, flow cytometry; inhibition, % at 6.6 µM; P08183; in the data active means inhibition above about 40%;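 further: higher value means more JC-1 retained so stronger ABCB1 efflux block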
MEKK2 mut-MEK5 = signal of MEK5 binding to mutant human MEKK2 PB1 domain | bead flow cytometry, Alexa488-MEK5 binding to MEKK2 mutant | percent response, % at 10 µM | 0.35% of 290,000 active; in the data active means percent response above about 24%, passing the limit was not always enough
ABCG2 inh = inhibitors of human ABCG2 transporter, ABCB1 counter-screen; Q9UNQ0; IgMXP3 cells, JC-1 efflux, flow cytometry; inhibition, % at 6.6 µM; 0.1% of 190,000 active; AID 1325;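 active means inhibition above 80%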
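Read-out basis: Efflux inhibition in percent versus controls | Test system: ABCG2 IgMXP3 and barcoded ABCB1 CCRF-Adr cell mix | Quantity: 3 million cells/mL in well | Schedule: 10 min at 25 °C | Control set: Nicardipine as high control, DMSO as low control | Reagent: JC-1 as fluorescent efflux pump substrate | Signal: Flow cytometry of retained JC-1 fluorescence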
MEKK2wt PB1 HTS = raises or lowers MEK5 binding to wildtype human MEKK2 PB1 domain | Q9Y2U5 | bead flow cytometry, Alexa488-MEK5 binding to MEKK2 WT; actives lie on both sides | binding response (% of control), % at 10 µM | 1.1% of 290,000 active; in the data active means binding response below about 67% or above about 130%
MEKK3 PB1 HTS = raises or lowers MEK5 binding to the human MEKK3 PB1 domain; bead-based flow cytometry, Alexa488-MEK5 binding to MEKK3; actives lie on both sides; 0 = blocked by unlabeled MEK5, 100 = vehicle; binding response (% of control), % at 10 µM; 1.4% of 290,000 active; AID 1529;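 active means binding response more than 3 SD above or below the average of its plate-row segment, actives on both sides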;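 further: Alexa488 bead fluorescence after subtracting the streptavidin-only scavenger bead signal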
Efflux pump mplx = blocks antifungal efflux pumps in multiplex yeast assay; AID 485275; S. cerevisiae Candida pump triplex, Nile Red efflux; inhibition, % at 10 µM; 0.44% of 330,000 active;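 active means plate passing quality check with inhibition over a set limit, or well fluorescence over plate mean plus 4 SD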;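 further: Nile Red retained in pooled yeast measured as flow cytometry median fluorescence; higher means more Nile Red kept so more efflux inhibition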
MEKK2wt confirm = raises or lowers MEK5 binding to wildtype human MEKK2, retest. AID 1892. 2.4% of 5,900 active. shares compounds with MEKK3 PB1 HTS. bead flow cytometry, Alexa488-MEK5 binding to MEKK2 WT; actives lie on both sides. binding response (% of control), % at 10 µM; in the data active means binding response below about 16% or above about 210%; inactive means in between
MEKK2mut-MEK5 = signal of MEK5 binding to mutant human MEKK2, retest; shares compounds with MEKK3 PB1 HTS; bead flow cytometry, Alexa488-MEK5 binding to MEKK2 mutant; percent response, % at 10 µM; 2% of 5,900 active; in the data active means percent response mostly above about 71%, no sharp cut-off; inactive means mostly below about 38%;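 further: higher means compound restores mutant binding toward wildtype level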
MEKK3 confirm = confirmation of inhibitors of MEK5 binding to human MEKK3. shares compounds with MEKK3 PB1 HTS. bead flow cytometry, Alexa488-MEK5 binding to MEKK3; active compounds read low. binding response (% of control), % at 10 µM. 1.8% of 5,900 active. AID 1894;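 active means binding response below 72% of control, or above a set upper limit, though filed actives all read lower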;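 further: lower values mean stronger disruption of MEK5 binding to MEKK3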
A number is an active result; n = inactive; x = no result given; [ ] = dose if it differs, or a comment.

SMILES	ABCB1 inh	MEKK2 mut-MEK5	ABCG2 inh	MEKK2wt PB1 HTS	MEKK3 PB1 HTS	Efflux pump mplx	MEKK2wt confirm	MEKK2mut-MEK5	MEKK3 confirm
COc1cc(CN2CCN(c3ccccc3C)CC2)cc([N+](=O)[O-])c1O	n	n	n	49.0[inhibitor]	62.0[inhibitor]	n	n	n	n
O=C(NCC1CCCO1)C(c1cccs1)N(Cc1cccs1)C(=O)Cn1nnc(-c2cccs2)n1 (centres undefined)	n	n	n	-2.0	66.0[inhibitor]	n	n	n	n
Cc1cccc(NC(=O)/C(C#N)=C/c2ccc(Sc3ccccc3)o2)c1C	n	n	n	n	128	n	n	n	n
O=C(CN1CCOCC1)Nc1ccc(Oc2ccccc2)cc1	n	n	n	n	n	n	x	x	x
CN1CCN(c2ccccc2NC(=O)c2ccc(-c3ccc(Cl)cc3Cl)o2)CC1	n	n	n	156	n	n	n	n	n
Cc1ccc2cc(C3CC(c4ccco4)=NN3S(C)(=O)=O)c(Cl)nc2c1 (centres undefined)	x	n	x	n	n	n	x	x	x
CCOc1ccccc1N1CCN(S(=O)(=O)c2ccc(Cl)s2)CC1	n	n	n	n	n	n	x	x	x
Cc1ccc(OCCOc2ccc(Cl)cc2Cl)c([N+](=O)[O-])n1	n	n	n	165	n	n	n	n	n
COc1ccc(/C=C/C(=O)OCC(=O)Nc2cccc(C(C)=O)c2)cc1	n	n	n	n	149	n	n	n	n
O=C(C[n+]1ccccc1)N/N=C/c1cccc(Cl)c1Cl	x	n	x	66[inhibitor]	n	n	n	n	n
Cc1cccc(-c2cc3nc4c(c(NCc5ccco5)n3n2)CCCC4)c1	n	n	n	136.0	n	n	n	n	n
CCCCC(CC)CO (centres undefined)	x	x	x	x	x	n	x	x	x
C#CCOCCOCCOCCNc1nc(N2CCN(C(=O)C(Cc3cc4ccccc4[nH]3)n3cc(C(N)Cc4ccc(O)cc4)nn3)CC2)nc(N2CCN(C(=O)C(CCC(=O)O)n3cc(C(N)C(C)CC)nn3)CC2)n1 (centres undefined)	x	x	x	x	x	n	x	x	x
COc1ccc(Nc2nc3c([nH]2)c(=O)[nH]c(=O)n3C)cc1	n	n	n	n	n	n	x	x	x
CCC(CC)c1nc(C(N)=O)c2[nH]c(=O)n(-c3ccc(OC)c(OC)c3)c2n1	x	n	x	n	n	n	x	x	x
CCOC(=O)C1=C(C)Nc2nc3ccccc3n2C1c1ccc(O)cc1 (centres undefined)	x	n	x	n	n	n	x	x	x
CC(C)CNC(=S)NC(=O)c1csc([N+](=O)[O-])c1	x	n	x	n	n	n	x	x	x
Cc1ccccc1OCc1n[nH]c(=S)n1-c1cccc(Cl)c1	x	24.0	x	n	n	n	n	n	n
O=C(OCC(=O)c1c[nH]c2ccccc12)c1cccc(S(=O)(=O)N2CCCCCC2)c1	n	n	n	n	130.0	n	n	n	n
CC(=O)n1nc(-c2ccccc2)nc1NCc1cccs1	n	n	n	n	n	n	x	x	x
CC(C)CNC(=O)CN1C(=O)NC(Cc2c[nH]c3ccccc23)C1=O (centres undefined)	n	n	n	n	67[inhibitor]	n	n	n	n
COc1ccc(CCNCC(O)Cn2c3ccccc3c3ccccc32)cc1OC (centres undefined)	n	n	n	159.0	n	n	n	n	n
CCOC(=O)/C(C#N)=C/Nc1ccccc1OC(F)(F)F	x	n	x	n	n	n	x	x	x
CCCCNC(=O)CNC(=S)N(Cc1ccccc1F)C1CCCCC1	n	n	n	n	131	n	n	n	n
COC(=O)C1=C(NC(=O)c2ccccc2C)CCS1	n	n	n	n	46[inhibitor]	n	n	n	n
COc1ccccc1C(=O)NCCC(=O)Nc1cccnc1	x	n	x	n	73[inhibitor]	n	n	n	n
